Screening results from PubChem BioAssay.
In the library only some 2.6% were active in any assay of this set; here they are far more common.
PRMT1 FP inh – blocks human protein arginine methyltransferase 1; Q99873; recombinant PRMT1, activity-based probe fluorescence polarization; inhibition, % at 2.79 µM; 1.3% of 370,000 active;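 active = inhibition above about 21% made by adding two undisclosed values, limit read from the data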
TCR-CD3 inh – inhibitors of human TCR-CD3 interaction. 0.37% of 360,000 active. AID 651800. TAMRA-labeled TCR probe fluorescence, biochemical. inhibition, % at 9.4 µM; in the data active = inhibition above about 19%;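 also: recombinant mutant TCR 2C K166C tagged with TAMRA read by polarization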
HTRA1 inhibitor – HTRA1 (human) protease inhibition. Q92743. recombinant HTRA1, FP-rhodamine activity-based probe, fluorescence polarization. inhibition, % at 5.96 µM. 0.5% of 340,000 active; in the data active = inhibition above about 36%
Target sequence (Q92743 whole entry, looked up): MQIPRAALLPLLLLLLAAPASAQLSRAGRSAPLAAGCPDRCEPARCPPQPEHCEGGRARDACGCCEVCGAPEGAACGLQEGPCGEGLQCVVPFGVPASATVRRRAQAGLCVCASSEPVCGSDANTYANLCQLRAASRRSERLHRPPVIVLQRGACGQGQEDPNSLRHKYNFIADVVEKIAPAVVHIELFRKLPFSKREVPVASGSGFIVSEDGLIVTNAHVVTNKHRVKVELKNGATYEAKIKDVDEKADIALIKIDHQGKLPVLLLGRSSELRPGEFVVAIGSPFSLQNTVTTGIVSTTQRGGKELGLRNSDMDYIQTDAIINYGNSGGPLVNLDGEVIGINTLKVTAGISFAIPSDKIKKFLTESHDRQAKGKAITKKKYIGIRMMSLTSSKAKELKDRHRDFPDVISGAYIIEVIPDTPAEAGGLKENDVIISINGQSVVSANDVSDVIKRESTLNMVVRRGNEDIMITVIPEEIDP
SIAE primary – human SIAE inhibition, primary screen | Q9HAT2 | SIAE FP-Rh probe binding, fluorescence polarization | 0.69% of 370,000 active | inhibition, % at 9.66 µM;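 active = inhibition above a cutoff: mean of compounds within the control limits plus 3 SD of those, cut at about 17% in these data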
ABHD4 inh – ABHD4 (mouse) inhibition, primary FP screen. Q8VD66. purified mABHD4, FP-Rh probe fluorescence polarization. inhibition, % at 8.92 µM. 0.54% of 370,000 active;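 active = inhibition exceeding the mean over every tested compound plus 3 SD, cut at about 30% in these data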
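Test system: mABHD4 protein; Read-out basis: % inhibition; Incubation: 45 min + 60 min at 25 °C; Repeats: single replicate; Technique: fluorescence polarization with parallel and perpendicular emission, 525/598 nm; Compound: 8.92 µM, single dose; Benchmarks: full inhibition S159A mutant plus DMSO, zero as sample-well median.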
PRMT1 confirm – confirmation of human PRMT1 inhibitors; inhibition, % at 2.79 µM; recombinant His-PRMT1, activity-based probe fluorescence polarization; shares compounds with PRMT1 FP inh; 42% of 3,300 active;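 active = mean inhibition across replicates above the hit cutoff derived for the earlier primary screen, cut at about 22% in these data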
Of the large screens only hits and unclear results are named; the others gave an inactive call (follow-up assays come after a bar, where shown).

CCc1cc(/C(Cc2cscn2)=N\O)c(O)cc1O	none
Clc1ccc(-c2nnc3n2N=C(c2ccc(-c4ccccc4)cc2)CS3)cc1	none (no result: TCR-CD3 inh, HTRA1 inhibitor)
Cc1ccc(S(=O)(=O)NN2C(=O)/C(=C/c3cccnc3)SC2=S)cc1	PRMT1 FP inh 31 | PRMT1 confirm inactive
O=C1CCC[C@H]2C[C@H](NCc3ccc(Cl)c(Cl)c3)CC[C@]23CCCN13	none (no result: TCR-CD3 inh, HTRA1 inhibitor)
CCn1ncc(NC(=S)Nc2ccc3c(c2)OCO3)c1C(N)=O	none
O=C1CC(Sc2ccc(Cl)cc2)C(=O)N1Cc1ccncc1 (stereo not given)	none
CC(=O)Nc1ccc(SCC(=O)NC(=O)c2ccc(S(=O)(=O)N(C)C)cc2)cc1	PRMT1 FP inh 50 | PRMT1 confirm 43
CCOc1ccccc1NC(=O)c1c(NC(=O)CCC(=O)O)sc2c1CCCCC2	PRMT1 FP inh 25 | PRMT1 confirm inactive
CC(=O)Nc1ccc(Sc2ccc([N+](=O)[O-])o2)cc1	PRMT1 FP inh 34.1 | PRMT1 confirm 35.8
CSc1nnc(N2C(=O)C(O)=C(C(=O)c3ccco3)C2c2cccc(Cl)c2)s1 (stereo not given)	PRMT1 FP inh 29.6 | PRMT1 confirm inactive
COCCCOc1cc(NCc2ccccc2)c2ncn(C(C)C)c2c1	none
CCOC(=S)SCc1cn2ccc(C)cc2n1	PRMT1 FP inh 41.7 | PRMT1 confirm 26.4
Cc1cc(=O)[nH]c(SCc2nnnn2-c2ccc(Cl)cc2)n1	PRMT1 FP inh 36.8 | PRMT1 confirm 55.2
COc1ccc(C(C(=O)N(C)C2CCCC2)N(Cc2ccc(F)cc2)C(=O)c2cc(C)on2)cc1OC (stereo not given)	none (no result: TCR-CD3 inh, HTRA1 inhibitor)
O=C(CSc1nc2ccccc2nc1N1CCCC1)N1CCN(C(c2ccccc2)c2ccccc2)CC1	none (no result: TCR-CD3 inh, HTRA1 inhibitor)
Fc1cccc(F)c1Cn1ccc2ccc(-c3ccc4ccn(Cc5c(F)cccc5F)c4c3)cc21	none (no result: TCR-CD3 inh, HTRA1 inhibitor)
CCCOC(=O)c1c(NC(=O)C2C3C=CC(C3)C2C(=O)O)sc2c1CCC(C)C2 (stereo not given)	PRMT1 FP inh 51.5 | PRMT1 confirm inactive
COC(=O)C[C@H]1CC[C@@H]2[C@H](COc3ccc(NC(=O)c4ccccc4OC)cc3C(=O)N2C)O1	none (no result: TCR-CD3 inh, HTRA1 inhibitor)
Cc1c(NC2=C(Cl)C(=O)N(c3ccccc3)C2=O)c(=O)n(-c2ccccc2)n1C	none
Nc1nc2c(s1)CCc1ccccc1-2	PRMT1 FP inh 26.0 | PRMT1 confirm inactive
Nn1c(SCc2ccc([N+](=O)[O-])cc2)nnc1-c1n[nH]c2c1CCC2	none (no result: TCR-CD3 inh, HTRA1 inhibitor)
CCCCCCCCN1C(=O)[C@@H](CC(=O)N2CCC(c3ccccc3)CC2)C[C@@]2(C(=O)OC)C1=C[C@H](C(C)C)O[C@@H]2C1CC1	none (no result: TCR-CD3 inh, HTRA1 inhibitor)
Cc1ccc(S(=O)(=O)N(CCc2ccccc2)CC(=O)N2CCOCC2)cc1	none (no result: TCR-CD3 inh, HTRA1 inhibitor)
COC(=O)C1CN(Cc2cn(Cc3ccc(C)cc3)nn2)CCS(=O)(=O)N1Cc1ccc(Cl)cc1 (stereo not given)	none (no result: TCR-CD3 inh, HTRA1 inhibitor)
COc1cc(CNc2ccc3[nH]c(=O)[nH]c3c2)ccc1OCc1ccc(C)cc1	PRMT1 FP inh 35 | PRMT1 confirm inactive
C=CCn1c(SCC(=O)OC(C)C)nnc1-c1ccc(C)cc1	PRMT1 FP inh 39.8 (no result: TCR-CD3 inh, HTRA1 inhibitor) | PRMT1 confirm inactive
CC(=O)Nc1ccc(NC(=O)C(C)OC(=O)/C(C#N)=C/c2ccc(N(C)C)cc2)cc1 (stereo not given)	PRMT1 FP inh 30 | PRMT1 confirm 39
Cc1nc(SC2CC(=O)N(c3ccccc3)C2=O)n[nH]1 (stereo not given)	PRMT1 FP inh 50 | PRMT1 confirm 63
N#Cc1c(C(F)(F)F)cc(-c2ccco2)nc1SCc1ccccn1	PRMT1 FP inh 35 | PRMT1 confirm inactive
CC(=NNC(=S)N1CC2CCC(CC2)C1)c1ccncn1	PRMT1 FP inh 27.2 | PRMT1 confirm inactive
O=C(NCc1ccccc1)c1ccc2c(=O)[nH]c3c(C(=O)NCC4CCCO4)sc(=S)n3c2c1 (stereo not given)	none
O=S1(=O)CC=C(CSC(=S)NC2CCS(=O)(=O)C2)C1 (stereo not given)	PRMT1 FP inh 26 | PRMT1 confirm 91
CCCc1c(O)nc(SC2CC(=O)N(c3cc(OC)ccc3OC)C2=O)[nH]c1=O (stereo not given)	none
CCN1CCN(C(=O)/C=C/c2ccc(C)o2)CC1	none
CCN(CC)c1ccc(NS(=O)(=O)c2ccc(-c3ccc(=O)[nH]n3)o2)c(C)c1	PRMT1 FP inh 42.0 | PRMT1 confirm inactive
Cc1c(N2C(=O)/C(=C\c3ccccc3O)SC2=S)c(=O)n(-c2ccccc2)n1C	PRMT1 FP inh 47.1 | PRMT1 confirm 82.7
Cc1cc(-c2n[nH]c(=S)n2N=Cc2ccc(O)cc2)n[nH]1	none (no result: TCR-CD3 inh, HTRA1 inhibitor)
COc1cc(/C=N/NC(N)=O)ccc1OC(=O)c1cccs1	none
Nn1c(SCC(=O)NC2CCCCC2)nnc1-c1cc(-c2ccc(Cl)cc2)n[nH]1	none (no result: TCR-CD3 inh, HTRA1 inhibitor)
NC(=O)C1CCN(C2CC(=O)N(c3cccc(F)c3)C2=O)CC1 (stereo not given)	PRMT1 FP inh 29 | PRMT1 confirm inactive
Cc1ccc(-c2cc(C(=O)NN=Cc3ccc(N(C)C)cc3)[nH]n2)cc1C	none (no result: TCR-CD3 inh, HTRA1 inhibitor)
O=C(NCc1ccc(Cl)cc1)C1C2C=CC3(CN(Cc4ccccc4)C(=O)C13)O2 (stereo not given)	none (no result: TCR-CD3 inh, HTRA1 inhibitor)
O=C(CSc1ccc(-c2cccs2)nn1)c1cccs1	PRMT1 FP inh 28 | PRMT1 confirm inactive
COC(=O)c1ccc2nc(-c3ccc(F)cc3)c(Cc3cccc(F)c3)n2c1	none (no result: HTRA1 inhibitor)
CC(=O)NC(c1cc(Cl)c2cccnc2c1O)C1CC1 (stereo not given)	none
COCc1cc(=O)n2[nH]c(-c3ccsc3-n3c(C)ccc3C)cc2n1	PRMT1 FP inh 45 | PRMT1 confirm inactive
Cc1cc[n+](-c2[nH]c(=O)sc2/C=N/N=C(\[O-])c2ccccc2)cc1C	PRMT1 FP inh 62 | PRMT1 confirm 38
O=C(O)C1C2C=CC(O2)C1C(=O)NCc1ccccc1Br (stereo not given)	PRMT1 FP inh 30 | PRMT1 confirm inactive
COC(=O)C[C@@H]1CC[C@H]2[C@@H](COc3ccc(NC(=O)c4ccc(Cl)cc4)cc3C(=O)N2C)O1	none (no result: TCR-CD3 inh, HTRA1 inhibitor)
CCn1c(/C=C/c2ccc(O)cc2)nc2ccccc2c1=O	none
NC(=O)c1sc2nc(N3CCOCC3)c3c(c2c1N)CCCC3	PRMT1 FP inh 26 | PRMT1 confirm inactive
Nc1cc(-c2ccccc2)ccc1O	none
Cn1cnc([N+](=O)[O-])c1S(=O)(=O)c1ccc(Cl)cc1	PRMT1 FP inh 44.4 | PRMT1 confirm inactive
O=C(CCl)Nc1ncc(S(=O)(=O)c2ccc([N+](=O)[O-])cc2)s1	PRMT1 FP inh 33 | PRMT1 confirm inactive
C[C@H](O)[C@@H]1C(=O)N2CCc3c([nH]c4c(-c5ccc6c(c5)OCO6)cccc34)[C@@H]2C[C@@H]1N(C)C(=O)OCc1ccccc1	none (no result: TCR-CD3 inh, HTRA1 inhibitor)
Cn1c(NN)nc2sc3c(c2c1=O)CC(C)(C)OC3	none
Cc1ccc(S(=O)(=O)C/N=C(/NC(=S)N(c2ccccc2)c2ccccc2)c2ccccc2)cc1	PRMT1 FP inh 28 | PRMT1 confirm 27
